Source: PubChem BioAssay
The list is not random: actives were taken first. Their share in the collection is about 0.77%.
hIAP block = blocks human intestinal alkaline phosphatase | AID 2544 | purified IAP, CDP-Star luminescence, 30 min | inhibition, % at 10 µM | actives 0.12% (n = 330,000) | P09923;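 active = inhibition reaching a set limit with compound at 10 µM in the primary screen, cut at about 35% in these data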
Target sequence (P09923 whole entry, looked up): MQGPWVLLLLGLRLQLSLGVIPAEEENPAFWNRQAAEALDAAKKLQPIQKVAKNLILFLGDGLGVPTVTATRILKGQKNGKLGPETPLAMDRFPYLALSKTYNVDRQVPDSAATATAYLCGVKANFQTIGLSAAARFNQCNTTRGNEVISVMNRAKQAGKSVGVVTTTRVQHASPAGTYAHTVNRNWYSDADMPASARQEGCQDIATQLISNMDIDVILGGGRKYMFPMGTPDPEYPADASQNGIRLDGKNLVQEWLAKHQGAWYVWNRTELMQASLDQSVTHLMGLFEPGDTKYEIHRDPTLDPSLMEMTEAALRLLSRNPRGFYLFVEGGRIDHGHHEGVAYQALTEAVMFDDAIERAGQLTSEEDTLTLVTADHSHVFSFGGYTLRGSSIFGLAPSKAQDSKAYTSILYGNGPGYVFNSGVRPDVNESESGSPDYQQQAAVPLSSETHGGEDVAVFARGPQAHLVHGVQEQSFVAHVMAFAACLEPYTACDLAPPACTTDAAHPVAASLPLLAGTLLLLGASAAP
bIAP inh = blocks bovine intestinal alkaline phosphatase activity; purified bovine IAP, CDP-star luminescence, 30 min; inhibition, % at 20 µM; 190,000 tested, under 10 active;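 active = over 50% inhibition of intestinal alkaline phosphatase at 20 µM in the single-dose screen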
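Incubation: 30 min reaction at room temperature / Material: purified bovine intestinal alkaline phosphatase (IAP) enzyme / Input: enzyme at 1/65,000,000 dilution / Dosing: 20 µM single dose / Signal: CDP-star luminescence signal / Reagent: CDP-star chemiluminescent phosphatase substrate, 30 µM final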
mIAP activ = increases mouse intestinal alkaline phosphatase activity; muIAP, CDP-Star luminescence, 30 min; stronger effect = higher value; 1 = vehicle-only enzyme signal, 0 = enzyme-free wells; activation factor at 10 µM; actives 0.24% (n = 330,000); AID 2805;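 active = activation factor of at least 2 at 20 µM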
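System: mouse IAP enzyme. Reagent: CDP-Star chemiluminescent phosphatase substrate. Benchmarks: DMSO wells, no-enzyme wells. Times: 30 min enzyme-substrate-compound incubation at room temperature. Detection: luminescence from enzymatic CDP-Star hydrolysis. Doses: test compounds delivered from DMSO solution.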
mIAP block = blocks mouse intestinal alkaline phosphatase. purified mouse IAP, CDP-Star luminescence, 30 min. actives 0.2% (n = 330,000). AID 2806. inhibition, % at 10 µM;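 active = inhibition of at least 40% at 10 µM in the primary screen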
bIAP activator = increases bovine intestinal alkaline phosphatase activity | purified bovine IAP, CDP-star luminescence, 30 min; stronger effect = higher value; fold of DMSO-control signal, blank-subtracted | activation factor at 20 µM | actives 0.17% (n = 200,000) | AID 1016;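 active = activation factor of 2 or more at 20 µM, a signal rise over negative controls twice the positive control's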
hIAP activ = human IAP activation | P09923 | purified human IAP, CDP-Star luminescence, 30 min; stronger effect = higher value; 1 = vehicle-only enzyme, 0 = enzyme-free background | activation factor at 10 µM | actives 0.16% (n = 330,000) | AID 2524;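 active = activation factor of the enzyme at least 2-fold when tested at 20 µM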
Each line names hits and unclear results; the compound was inactive in the other large screens.

CC(CNC(=S)Nc1cc(F)cc(F)c1)CSc1ccc(Cl)cc1 (configuration not stated)	mIAP activ 3.2
CCOc1ccc(N(CC(=O)N2CCC(Cc3ccccc3)CC2)S(C)(=O)=O)cc1	none
S=C(NCc1ccccc1)NCc1ccc(CNC(=S)NCc2ccccc2)cc1	mIAP activ 3.22
Cc1ccc(CNc2ncc(-c3ccc4c(c3)OCO4)n2C)cc1	none
CCOc1cccc(/C=C2\NC(=S)N(c3ccccc3)C2=O)c1O	none (no result: bIAP inh, bIAP activator)
Cc1cccc(NS(=O)(=O)c2cccc(C(=O)N3CCCC(C(F)(F)F)C3)c2)c1 (configuration not stated)	none (no result: bIAP inh, bIAP activator)
CCN1C/C(=N\S(=O)(=O)/N=C2\CN(CC)C(=O)N2CC)N(CC)C1=O	none (no result: bIAP inh, bIAP activator)
CN(C)/C=C/c1oc2ccc(O)cc2c1[N+](=O)[O-]	hIAP block 46
COc1cccc(NC(=O)Nc2ccc(Cc3ccncc3)cc2)c1	mIAP activ 4.57
N#C/C(=C(/O)COC(=O)CSc1ccc2ccccc2c1)c1nc2ccccc2[nH]1	hIAP activ 2.4
CCc1cccc(NC(=O)C2CCN(S(=O)(=O)c3ccc4c(c3)CC(C)N4C(C)=O)CC2)c1 (configuration not stated)	mIAP activ 2.2 (no result: bIAP inh, bIAP activator)
CSC[C@@H]1NC(=S)N(c2ccc(C)cc2)C1=O	none
O=C(COC(=O)/C=C/c1ccc([N+](=O)[O-])cc1)NCc1cccs1	none (no result: bIAP inh, bIAP activator)
O=C(NCCCc1ccncc1)C1CCC(=O)N(CCc2cccc(F)c2)C1 (configuration not stated)	none (no result: bIAP inh, bIAP activator)
O=C(CSc1nnc(CCc2nc3ccccc3[nH]2)n1-c1ccccc1)NCc1ccco1	bIAP activator 2.5
COC(=O)c1ccc(OC(=O)CCN2c3ccccc3Sc3ccccc32)cc1	bIAP activator 5.1
Cc1ccc(O)c(-c2cc(C(=O)NCc3ccncc3)[nH]n2)c1	bIAP activator 2.1
S=C(NCc1ccc(Cl)cc1)Nc1ccccc1	none
COc1ccc(NC(=O)CC(NCCc2ccccc2)C(=O)O)c(OC)c1 (configuration not stated)	none
OCCNc1ncnc2c1c(-c1ccccc1)c(-c1ccccc1)n2Cc1ccco1	none
O=c1c(O[C@@H]2O[C@H](CO)[C@H](O)[C@H](O)[C@H]2O)c(-c2ccc(O)c(O)c2)oc2cc(O)cc(O)c12	none (no result: hIAP block, mIAP activ, mIAP block, hIAP activ)
Cc1cc(C)cc(NC(=S)NC2CC3CCCC(C2)N3C2CC2)c1 (configuration not stated)	mIAP activ 2.31
CC(C)CNS(=O)(=O)c1ccc(NC(=O)Cn2nc(-c3ccc(F)cc3)ccc2=O)cc1	hIAP activ 2.79
C[C@@H]1CN([C@H](C)CO)C(=O)Cc2cc(NS(=O)(=O)c3ccc(Cl)cc3)ccc2O[C@H]1CN(C)Cc1ccc(C(F)(F)F)cc1	none (no result: bIAP inh, bIAP activator)
Cc1cc(C)c2c(n1)nn1c(NCCCn3ccnc3)cc(C)nc21	bIAP activator 2.3 (no result: hIAP block, mIAP activ, mIAP block, hIAP activ)
CCCc1ccc(C(C)NC(=S)NC2CCCCC2)cc1 (configuration not stated)	mIAP activ 2.31 (no result: bIAP inh, bIAP activator)
COc1cc2nc(SCC(=O)NCCc3ccccc3)n(Cc3ccco3)c(=O)c2cc1OC	bIAP activator 2
C/C=C\C(=O)Nc1cccc(C2=NOC3(C2)C[C@@H](C(N)=O)N(C(=O)c2ccccc2)C3)c1 (some centres not stated)	mIAP block 44 (no result: bIAP inh, bIAP activator)
CNC(=S)NCCc1cc2c(OC)ccc(OC)c2[nH]c1=O	none
CCCCOC(=O)c1ccc(NC(=O)Nc2ccc(OC)c(OC)c2)cc1	mIAP activ 2.2
Cc1ccc2c(=O)n3c(nc2c1)C(Cc1ccc(O)cc1)NC(=O)c1ccc(Cl)cc1-3 (configuration not stated)	none (no result: bIAP inh, bIAP activator)
CCCc1c(NC(=O)Nc2ccc(F)cc2)cnn1-c1ccccc1	mIAP activ 2.3 (no result: bIAP inh, bIAP activator)
O=c1c2c(nc3nc(NCc4ccccc4Cl)[nH]n13)CCC2	none
Cc1ccccc1NC(=S)NCc1ccc(F)cc1	none (no result: bIAP inh, bIAP activator)
CCc1ccc(-c2cc(C(=O)N/N=C/c3ccccn3)[nH]n2)cc1	none
CCc1ccc(-c2nc(CN3CCC(C(=O)NCCc4ccc(OC)c(OC)c4)CC3)c(C)o2)cc1	bIAP activator 2.1
COc1cc(/C=C2\CCC/C(=C\c3ccc(O)c(OC)c3)C2=O)ccc1O	none (no result: bIAP inh, bIAP activator)
CSCc1nc2sc(C(=O)Nc3nc(C)cs3)c(C)c2c(=O)[nH]1	mIAP block 41.5
CCOC(=O)c1ccc(NC(=O)Nc2ccc(F)cc2)cc1	mIAP activ 2.5
CSc1ccc(CCNC(=O)c2cc(-c3ccccc3)c(N3CCOCC3)s2)cc1	mIAP activ 2.4 (no result: bIAP inh, bIAP activator)
CCOc1cc(/C=C2\NC(=S)N(c3c(C)n(C)n(-c4ccccc4)c3=O)C2=O)ccc1O	mIAP block 42.1
CCOc1ccc(OCC)c(NC(=O)Nc2ccc3c(c2)N(C)C(=O)CS3)c1	mIAP activ 2.38
CC(c1ccccc1)N1CCn2c(nc3cc(NC(=O)NC4CCCCC4)ccc32)C1 (configuration not stated)	bIAP activator 2.5 (no result: hIAP block, mIAP activ, mIAP block, hIAP activ)
Cc1cccc(NC(=O)c2ccc(S(=O)(=O)N3CCCCC3)cc2)c1	none (no result: bIAP inh, bIAP activator)
Cc1nc2cc(NC(=O)NCc3ccc4c(c3)OCO4)ccc2o1	none
O=C(NCCc1ccccc1)c1cc(-c2ccccc2)c(N2CCOCC2)s1	mIAP activ 2.8 (no result: bIAP inh, bIAP activator)
CCOc1ccc(C(C)NC(=S)NCc2ccc(Cl)cc2)cc1 (configuration not stated)	mIAP activ 4.01
Cc1cccc(NC(=O)COC(=O)c2ccccc2-c2nc3ccccc3s2)c1C	bIAP activator 5.2
O=C(CNC(=O)c1ccco1)N/N=C/c1cccs1	none (no result: bIAP inh, bIAP activator)
Fc1ccc(CNC(=S)Nc2cccc(Cl)c2)cc1	mIAP activ 2.4
Cc1ccc(C(=S)N2CCN(Cc3ccccc3)CC2)s1	none
CC(=O)N1c2ccc(S(=O)(=O)N3CCC(C(=O)Nc4cccc(C(F)(F)F)c4)CC3)cc2CC1C (configuration not stated)	mIAP activ 2.4 (no result: bIAP inh, bIAP activator)
CC(=O)Nc1ccc(S(=O)(=O)NCCC(=O)N2CCC(Cc3ccccc3)CC2)cc1	none (no result: bIAP inh, bIAP activator)
NCCCCc1cn(CC(=O)N2CCNCC2)nn1	none
Cc1ccc(SCC(=O)Nc2ccc(N3CCN(C)CC3)c(F)c2)c(C)c1	mIAP block 42
COc1ccc(CCNC(=O)c2ccc(CNc3c(N4CCOCC4)c(=O)c3=O)cc2)cc1OC	none
C=C(C)c1cccc(C(C)(C)NC(=O)NCCCn2ccnc2)c1	bIAP activator 2.3
COc1ccc(CCNC(=O)CCCCC(=O)NCCc2ccc(OC)cc2)cc1	none (no result: bIAP inh, bIAP activator)
COc1cc(NC(=O)c2n[nH]c(=O)c3ccccc23)cc(OC)c1	none (no result: bIAP inh, bIAP activator)
COc1ccc(C)cc1S(=O)(=O)N1CCCC(C(=O)N2CCN(c3ccccc3F)CC2)C1 (configuration not stated)	none (no result: bIAP inh, bIAP activator)
